pIC50: −log10 of the molar value. In brackets after ≈: the same amount, converted by molar mass. Values belong to the compound of their own block, whether it stands above or below them.
Tests used:
[1] = target: T1, C-X-C chemokine receptor type 2 (Homo sapiens, UniProt P25025); test: Displacement of human recombinant [125I]IL8 from CXCR2 receptor expressed in CHO cells; type: cell-based
T1 sequence (P25025 whole entry): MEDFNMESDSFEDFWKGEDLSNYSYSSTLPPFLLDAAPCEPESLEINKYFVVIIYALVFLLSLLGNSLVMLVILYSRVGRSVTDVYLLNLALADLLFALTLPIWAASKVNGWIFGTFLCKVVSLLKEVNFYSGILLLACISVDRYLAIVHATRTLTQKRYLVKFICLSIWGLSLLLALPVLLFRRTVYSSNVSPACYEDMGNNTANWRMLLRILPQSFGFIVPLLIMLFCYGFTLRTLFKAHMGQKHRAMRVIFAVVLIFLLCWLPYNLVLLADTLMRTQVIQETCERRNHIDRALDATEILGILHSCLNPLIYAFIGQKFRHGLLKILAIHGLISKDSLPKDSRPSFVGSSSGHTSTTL
Summary of the method: (§1)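 Membranes from CHO cells expressing CXCR1 or CXCR2, with ~0.25 nM human recombinant [125I]-IL-8 as radioligand, run in 96-well format. Values are the mean of three individual experiments.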

[2] = Volume of distribution at steady state in rat at 1.6 mg/kg, iv and 3.2 mg/kg, po; type: ADME, organism-based; settings: in vivo, read-out: Vdss
[3] = Bioavailability in rat at 3.2 mg/kg, po; type: ADME, organism-based; settings: in vivo
Cytochrome P450 2D6 = Cytochrome P450 2D6 (Homo sapiens, UniProt P10635); test: Inhibition of human CYP2D6; type: ADME
Cytochrome P450 1A2 = Cytochrome P450 1A2 (Homo sapiens, UniProt P05177); test: Inhibition of human CYP1A2; type: ADME
[4] = Clearance in rat at 1.6 mg/kg, iv and […] mg/kg, po; type: ADME, organism-based; settings: in vivo
[5] = target: T1, C-X-C chemokine receptor type 2; test: Antagonist activity at CXCR2 receptor expressed in CHOK1 cells assessed as human IL8-induced calcium mobilization by FLIPR; type: functional, cell-based, CHO-K1
Summary of the method: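 Cells grown 24 h, loaded with Fluo-4 AM calcium dye, then exposed to compound at […] for 10 min at 37 °C. Ca2+ mobilization read on FLIPR as percent of maximal IL-8 response. IC50 taken as concentration giving 50% inhibition of the maximal IL-8 response.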

[6] = Solubility in phosphate buffer at pH 7.4; type: physicochemical
Summary of the method: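 Aqueous solubility measured in 0.05 M phosphate buffer, pH 7.4, containing 2% DMSO. High-throughput HPLC-based read-out.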

[7] = target: Interleukin-8 receptors, CXCR1/CXCR2 (Homo sapiens) (UniProt P25025+P25024); test: Ratio of IC50 for CXCR2 receptor to IC50 CXCR1 receptor; type: protein assay
Summary of the method: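 Selectivity ratio from radioligand-binding IC50s at CXCR2 and CXCR1, using CHO-cell membranes expressing each receptor. Binding results are the mean of three individual experiments.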

[8] = Half life in rat at 1.6 mg/kg, iv and 3.2 mg/kg, po; type: ADME, organism-based; settings: in vivo
Cytochrome P450 3A4 = Cytochrome P450 3A4 (Homo sapiens, UniProt P08684); test: Inhibition of human CYP3A4; type: ADME
Chain of Cytochrome P450 3A4 (P08684 whole entry): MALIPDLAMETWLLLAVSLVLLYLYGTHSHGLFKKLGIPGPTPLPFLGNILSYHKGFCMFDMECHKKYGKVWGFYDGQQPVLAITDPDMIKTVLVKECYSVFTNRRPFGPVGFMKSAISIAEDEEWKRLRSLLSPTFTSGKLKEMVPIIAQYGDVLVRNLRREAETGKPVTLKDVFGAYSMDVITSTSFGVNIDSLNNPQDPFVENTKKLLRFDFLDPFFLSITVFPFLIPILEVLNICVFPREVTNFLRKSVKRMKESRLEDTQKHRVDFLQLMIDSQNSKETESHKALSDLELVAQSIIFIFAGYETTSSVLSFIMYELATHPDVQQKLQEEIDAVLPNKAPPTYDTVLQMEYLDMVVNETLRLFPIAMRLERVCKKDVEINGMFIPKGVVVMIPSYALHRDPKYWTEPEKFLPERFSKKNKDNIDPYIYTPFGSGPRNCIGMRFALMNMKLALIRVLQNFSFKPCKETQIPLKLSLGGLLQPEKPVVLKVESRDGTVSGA

[9] = target: T2, C-X-C chemokine receptor type 1 (Homo sapiens, UniProt P25024); test: Displacement of human recombinant [125I]IL8 from CXCR1 receptor expressed in CHO cells; type: cell-based; summary of the method: as §1
T2 sequence (P25024 whole entry): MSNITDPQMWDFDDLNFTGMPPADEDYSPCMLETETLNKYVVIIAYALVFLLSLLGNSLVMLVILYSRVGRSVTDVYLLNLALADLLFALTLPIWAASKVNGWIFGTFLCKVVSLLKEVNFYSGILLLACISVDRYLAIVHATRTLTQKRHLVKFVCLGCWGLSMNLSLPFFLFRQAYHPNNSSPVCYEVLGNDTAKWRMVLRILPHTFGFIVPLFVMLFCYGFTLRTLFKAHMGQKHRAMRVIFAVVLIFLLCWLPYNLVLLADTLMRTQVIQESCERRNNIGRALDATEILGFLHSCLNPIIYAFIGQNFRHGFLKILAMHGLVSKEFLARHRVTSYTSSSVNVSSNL

Cytochrome P450 2C9 = Cytochrome P450 2C9 (Homo sapiens, UniProt P11712); test: Inhibition of human CYP2C9
Chain of Cytochrome P450 2C9 (P11712 whole entry): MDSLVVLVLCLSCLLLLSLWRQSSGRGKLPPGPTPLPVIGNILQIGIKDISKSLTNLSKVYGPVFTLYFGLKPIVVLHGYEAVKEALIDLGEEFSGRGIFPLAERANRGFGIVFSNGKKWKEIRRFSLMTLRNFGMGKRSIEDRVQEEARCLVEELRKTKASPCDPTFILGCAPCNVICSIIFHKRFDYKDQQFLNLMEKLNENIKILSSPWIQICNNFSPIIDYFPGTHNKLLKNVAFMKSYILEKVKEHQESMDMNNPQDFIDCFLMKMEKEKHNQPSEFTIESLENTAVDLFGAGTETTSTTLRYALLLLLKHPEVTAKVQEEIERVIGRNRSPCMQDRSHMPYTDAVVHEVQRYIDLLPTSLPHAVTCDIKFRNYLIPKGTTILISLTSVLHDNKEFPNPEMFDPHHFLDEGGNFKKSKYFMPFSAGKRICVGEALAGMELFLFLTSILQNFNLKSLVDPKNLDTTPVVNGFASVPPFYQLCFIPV

Histamine H3 receptor = Histamine H3 receptor (Homo sapiens, UniProt Q9Y5N1); test: Inhibition of histamine H3 receptor
Chain of Histamine H3 receptor (Q9Y5N1 whole entry): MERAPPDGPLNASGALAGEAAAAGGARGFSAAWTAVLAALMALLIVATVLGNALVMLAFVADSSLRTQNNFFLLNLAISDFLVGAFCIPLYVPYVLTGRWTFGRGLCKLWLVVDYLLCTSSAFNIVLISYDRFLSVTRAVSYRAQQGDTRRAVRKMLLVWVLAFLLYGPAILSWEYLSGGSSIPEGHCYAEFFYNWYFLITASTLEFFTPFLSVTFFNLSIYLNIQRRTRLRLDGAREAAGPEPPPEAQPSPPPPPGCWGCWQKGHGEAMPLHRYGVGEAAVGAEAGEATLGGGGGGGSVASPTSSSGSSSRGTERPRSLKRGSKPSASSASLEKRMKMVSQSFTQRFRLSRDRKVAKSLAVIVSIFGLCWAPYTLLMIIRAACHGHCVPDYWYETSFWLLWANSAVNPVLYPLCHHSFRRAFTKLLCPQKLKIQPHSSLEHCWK

P2Y purinoceptor 1 = P2Y purinoceptor 1 (Homo sapiens, UniProt P47900); test: Inhibition of P2Y1 receptor
D(3) dopamine receptor = D(3) dopamine receptor (Homo sapiens, UniProt P35462); test: Inhibition of dopamine D3 receptor
Chain of D(3) dopamine receptor (P35462 whole entry): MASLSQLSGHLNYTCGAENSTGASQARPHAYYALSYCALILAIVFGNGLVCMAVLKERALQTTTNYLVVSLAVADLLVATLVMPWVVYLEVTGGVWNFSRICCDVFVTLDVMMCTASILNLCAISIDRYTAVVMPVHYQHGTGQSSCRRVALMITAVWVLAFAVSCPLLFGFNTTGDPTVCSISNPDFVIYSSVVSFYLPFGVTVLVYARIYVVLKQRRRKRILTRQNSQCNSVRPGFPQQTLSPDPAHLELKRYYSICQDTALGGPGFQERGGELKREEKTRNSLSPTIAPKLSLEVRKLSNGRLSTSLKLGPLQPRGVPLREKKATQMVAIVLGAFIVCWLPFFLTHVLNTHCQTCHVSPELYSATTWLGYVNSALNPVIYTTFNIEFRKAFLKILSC

D(2) dopamine receptor = D(2) dopamine receptor (Homo sapiens, UniProt P14416); test: Inhibition of dopamine D2 receptor
[10] = target: 5-hydroxytryptamine receptor 2C (Homo sapiens, UniProt P28335); test: Inhibition of 5HT2C receptor
Chain of 5-hydroxytryptamine receptor 2C (P28335 whole entry): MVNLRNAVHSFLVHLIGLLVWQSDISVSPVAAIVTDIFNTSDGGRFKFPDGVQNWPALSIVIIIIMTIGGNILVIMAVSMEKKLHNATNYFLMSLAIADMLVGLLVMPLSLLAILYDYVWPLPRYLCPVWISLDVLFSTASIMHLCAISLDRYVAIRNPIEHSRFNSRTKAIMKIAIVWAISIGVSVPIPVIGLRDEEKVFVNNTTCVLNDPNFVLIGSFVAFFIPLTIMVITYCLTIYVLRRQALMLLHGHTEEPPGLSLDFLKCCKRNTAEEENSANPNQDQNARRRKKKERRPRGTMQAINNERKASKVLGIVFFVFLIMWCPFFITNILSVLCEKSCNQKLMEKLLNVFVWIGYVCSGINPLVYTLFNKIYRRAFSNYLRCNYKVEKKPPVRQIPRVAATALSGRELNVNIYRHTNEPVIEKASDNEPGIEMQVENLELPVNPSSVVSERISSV

[11] = target: T3, Adrenergic receptor alpha-1 (Homo sapiens, UniProt P35348+P25100+P35368); test: Inhibition of adrenergic alpha-1A receptor; type: protein assay
[12] = target: Mitogen-activated protein kinase 14 (Homo sapiens, UniProt Q16539); test: Inhibition of P38alpha
[13] = target: 5-hydroxytryptamine receptor 6 (Homo sapiens, UniProt P50406); test: Inhibition of 5HT6 receptor
[14] = target: 5-hydroxytryptamine receptor 1A (Homo sapiens, UniProt P08908); test: Inhibition of 5HT1A receptor
Chain of 5-hydroxytryptamine receptor 1A (P08908 whole entry): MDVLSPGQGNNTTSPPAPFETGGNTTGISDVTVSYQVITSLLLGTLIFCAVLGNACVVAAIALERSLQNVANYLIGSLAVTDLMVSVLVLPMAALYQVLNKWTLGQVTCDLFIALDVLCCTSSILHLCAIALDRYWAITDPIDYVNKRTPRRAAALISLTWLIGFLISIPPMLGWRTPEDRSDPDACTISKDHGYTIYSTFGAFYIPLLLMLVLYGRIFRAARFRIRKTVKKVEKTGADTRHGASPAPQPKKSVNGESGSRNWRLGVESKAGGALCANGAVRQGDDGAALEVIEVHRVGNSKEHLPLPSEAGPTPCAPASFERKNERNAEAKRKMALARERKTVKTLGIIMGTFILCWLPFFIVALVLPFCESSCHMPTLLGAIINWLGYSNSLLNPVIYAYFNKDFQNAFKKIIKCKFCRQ

[15] = target: Beta-1 adrenergic receptor (Homo sapiens, UniProt P08588); test: Inhibition of adrenergic beta-1 receptor
[16] = target: T3, Adrenergic receptor alpha-1; test: Inhibition of adrenergic A1 receptor; type: protein assay
[17] = target: 5-hydroxytryptamine receptor 1B (Homo sapiens, UniProt P28222); test: Inhibition of 5HT1B receptor
[18] = target: 5-hydroxytryptamine receptor 7 (Homo sapiens, UniProt P34969); test: Inhibition of 5HT7 receptor
Adenosine receptor A2a = Adenosine receptor A2a (Homo sapiens, UniProt P29274); test: Inhibition of adenosine A2a receptor
Chain of Adenosine receptor A2a (P29274 whole entry): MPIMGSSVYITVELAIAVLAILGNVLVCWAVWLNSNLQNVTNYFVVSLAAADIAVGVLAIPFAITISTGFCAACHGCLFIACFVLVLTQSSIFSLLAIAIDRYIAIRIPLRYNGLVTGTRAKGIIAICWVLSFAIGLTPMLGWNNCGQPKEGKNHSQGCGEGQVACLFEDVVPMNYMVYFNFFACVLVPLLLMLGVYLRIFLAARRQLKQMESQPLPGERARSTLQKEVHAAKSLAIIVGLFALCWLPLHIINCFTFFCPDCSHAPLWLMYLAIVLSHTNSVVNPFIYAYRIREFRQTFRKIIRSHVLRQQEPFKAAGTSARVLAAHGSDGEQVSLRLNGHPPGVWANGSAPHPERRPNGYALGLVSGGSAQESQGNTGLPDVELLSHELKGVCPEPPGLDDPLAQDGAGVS

[19] = target: Plasminogen activator inhibitor 1 (Homo sapiens, UniProt P05121); test: Inhibition of PAI1
Chain of Plasminogen activator inhibitor 1 (P05121 whole entry): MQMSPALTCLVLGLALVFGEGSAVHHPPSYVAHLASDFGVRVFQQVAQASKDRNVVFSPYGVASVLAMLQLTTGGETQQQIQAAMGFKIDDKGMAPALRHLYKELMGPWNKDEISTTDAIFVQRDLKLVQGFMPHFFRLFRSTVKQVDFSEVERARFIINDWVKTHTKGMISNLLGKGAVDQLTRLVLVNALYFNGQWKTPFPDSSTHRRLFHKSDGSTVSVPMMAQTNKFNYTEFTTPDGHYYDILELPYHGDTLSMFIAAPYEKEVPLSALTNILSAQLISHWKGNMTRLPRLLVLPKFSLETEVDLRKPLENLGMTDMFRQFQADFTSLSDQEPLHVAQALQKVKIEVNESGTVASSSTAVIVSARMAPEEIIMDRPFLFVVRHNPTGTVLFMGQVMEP

Histamine H1 receptor = Histamine H1 receptor (Homo sapiens, UniProt P35367); test: Inhibition of histamine H1 receptor
Chain of Histamine H1 receptor (P35367 whole entry): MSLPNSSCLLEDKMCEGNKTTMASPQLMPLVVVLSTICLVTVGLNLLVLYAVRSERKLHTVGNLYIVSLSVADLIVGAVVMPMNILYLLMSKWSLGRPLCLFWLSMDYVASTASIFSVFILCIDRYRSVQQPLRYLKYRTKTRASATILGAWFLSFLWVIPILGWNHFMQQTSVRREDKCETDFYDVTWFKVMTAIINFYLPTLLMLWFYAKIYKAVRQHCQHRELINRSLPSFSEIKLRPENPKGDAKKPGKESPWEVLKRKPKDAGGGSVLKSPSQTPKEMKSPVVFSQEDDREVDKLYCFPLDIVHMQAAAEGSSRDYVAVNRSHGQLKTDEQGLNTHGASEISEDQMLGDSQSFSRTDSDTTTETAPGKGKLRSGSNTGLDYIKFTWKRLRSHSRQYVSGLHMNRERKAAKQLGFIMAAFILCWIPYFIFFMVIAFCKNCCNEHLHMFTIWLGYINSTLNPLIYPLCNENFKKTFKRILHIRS

[20] = target: 5-hydroxytryptamine receptor 4 (Homo sapiens, UniProt Q13639); test: Inhibition of 5HT4A receptor
[21] = target: 5-hydroxytryptamine receptor 1D (Homo sapiens, UniProt P28221); test: Inhibition of 5HT1D receptor
Chain of 5-hydroxytryptamine receptor 1D (P28221 whole entry): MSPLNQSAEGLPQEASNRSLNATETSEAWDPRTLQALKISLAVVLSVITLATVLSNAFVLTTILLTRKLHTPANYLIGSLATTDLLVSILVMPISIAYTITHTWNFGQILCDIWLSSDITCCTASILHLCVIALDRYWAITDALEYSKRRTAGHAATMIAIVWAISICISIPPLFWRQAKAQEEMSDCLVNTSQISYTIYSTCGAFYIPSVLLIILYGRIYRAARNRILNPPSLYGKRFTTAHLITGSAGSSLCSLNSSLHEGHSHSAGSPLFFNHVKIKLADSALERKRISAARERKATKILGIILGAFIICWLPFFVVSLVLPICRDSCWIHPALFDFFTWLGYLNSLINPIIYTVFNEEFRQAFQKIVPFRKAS

[22] = target: Beta-2 adrenergic receptor (Homo sapiens, UniProt P07550); test: Inhibition of adrenergic beta2 receptor
Chain of Beta-2 adrenergic receptor (P07550 whole entry): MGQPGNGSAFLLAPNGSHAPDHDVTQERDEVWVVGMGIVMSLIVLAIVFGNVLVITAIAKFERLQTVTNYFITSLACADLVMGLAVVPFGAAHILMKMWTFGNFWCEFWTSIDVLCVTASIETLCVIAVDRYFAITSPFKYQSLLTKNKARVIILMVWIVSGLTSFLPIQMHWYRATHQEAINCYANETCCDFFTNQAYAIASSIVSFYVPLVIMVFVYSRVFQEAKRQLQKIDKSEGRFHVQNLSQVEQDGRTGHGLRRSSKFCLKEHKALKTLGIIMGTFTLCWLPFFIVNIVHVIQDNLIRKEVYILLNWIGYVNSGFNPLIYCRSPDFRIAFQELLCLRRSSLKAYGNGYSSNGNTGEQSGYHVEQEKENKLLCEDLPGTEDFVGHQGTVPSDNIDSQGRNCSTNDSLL

pIC50 [1]: 4.82
SMILES: CC[C@@H](C)NC1=Nc2c(O)cc(Cl)cc2S(=O)(=O)N1

pIC50 [1]: < 4.52
SMILES: O=S1(=O)NC(NCc2ccccc2Cl)=Nc2c(O)cc(Cl)cc21

pIC50 [1]: 6.08
SMILES: O=S1(=O)NC(Nc2ccccc2C(F)(F)F)=Nc2c(O)cc(Cl)cc21

pIC50 [1]: 5.80
SMILES: O=S1(=O)NC(Nc2c(F)cccc2Br)=Nc2c(O)cc(Cl)cc21

pIC50 [1]: < 4.52
SMILES: O=S1(=O)N=C(Nc2ccccc2N2CCOCC2)Nc2c(O)cc(Cl)cc21

pIC50 [1]: 6.32
SMILES: O=S1(=O)N=C(Nc2ccccc2Br)Nc2c(O)ccc(Cl)c21

SMILES: O=[N+]([O-])c1cc(O)c2c(c1)S(=O)(=O)N=C(Nc1ccccc1Cl)N2
Vd [2]: 0.53 L/kg
bioavailability [3]: 5%
pIC50 [1]: 7.09
pIC50 (Cytochrome P450 2D6): < 4.60
pIC50 (Cytochrome P450 1A2): < 4.60
clearance [4]: 23 mL/min/kg
pIC50 [5]: 5.96
solubility [6]: 188 µM (≈ 69.3 µg/mL)
Ratio IC50 [7]: < 100
half-life [8]: 2 h
pIC50 (Cytochrome P450 3A4): < 4.60
pIC50 [9]: 4.92
pIC50 (Cytochrome P450 2C9): 6.22

pIC50 [1]: 5.41
SMILES: O=S1(=O)N=C(Nc2cc(F)ccc2Br)Nc2c(O)cc(Cl)cc21

Ratio IC50 [7]: < 100
SMILES: O=S1(=O)N=C(Nc2cccc(F)c2Cl)Nc2c(O)cc(Cl)cc21

pIC50 [1]: 5.28
SMILES: O=S1(=O)N=C(Nc2ccccc2Cl)Nc2c(O)cccc21

pIC50 [1]: 6.13
SMILES: O=S1(=O)N=C(Nc2ccccc2F)Nc2c(O)cc(Cl)cc21

pIC50 [1]: 6.64
SMILES: O=S1(=O)NC(Nc2ccccc2-c2ccccc2)=Nc2c(O)cc(Cl)cc21

pIC50 [1]: 5.29
SMILES: O=S1(=O)NC(Nc2ccc(Br)cc2)=Nc2c(O)cc(Cl)cc21

pIC50 [1]: 6.55
SMILES: Cc1cc(O)c2c(c1)S(=O)(=O)N=C(Nc1ccccc1Br)N2

pIC50 [1]: 5.52
SMILES: O=S1(=O)N=C(Nc2ccccc2Br)Nc2c(O)ccc(F)c21

pIC50 [1]: 6.41
SMILES: Cc1ccccc1NC1=NS(=O)(=O)c2cc(Cl)cc(O)c2N1

pIC50 [1]: 6.60
SMILES: COc1ccccc1NC1=Nc2c(O)cc(Cl)cc2S(=O)(=O)N1

pIC50 [1]: 5.21
SMILES: O=S1(=O)N=C(Nc2cccc(Br)c2)Nc2c(O)cc(Cl)cc21

pIC50 [1]: 6.03
SMILES: O=S1(=O)NC(Nc2ccccc2OC(F)(F)F)=Nc2c(O)cc(Cl)cc21

pIC50 [1]: 7.19
pIC50 [5]: 6.34
solubility [6]: 160 µM (≈ 60.2 µg/mL)
pIC50 [9]: 4.89
SMILES: O=S1(=O)NC(Nc2cccc(F)c2Cl)=Nc2c(O)cc(Cl)cc21

pIC50 [1]: 5.10
SMILES: O=S1(=O)NC(NCc2ccccc2)=Nc2c(O)cc(Cl)cc21

Ratio IC50 [7]: < 100
SMILES: O=S1(=O)N=C(Nc2ccccc2Br)Nc2c(O)cc(Cl)cc21

pIC50 [1]: < 4.52
SMILES: O=C(O)c1ccccc1NC1=Nc2c(O)cc(Cl)cc2S(=O)(=O)N1

pIC50 [1]: 4.70
SMILES: O=S1(=O)N=C(NC2CCCC2)Nc2c(O)cc(Cl)cc21

pIC50 [1]: 7.15
SMILES: O=S1(=O)N=C(Nc2ccccc2Br)Nc2c(O)cc(Br)cc21

pIC50 [1]: 5.35
SMILES: CC(=O)c1ccccc1NC1=Nc2c(O)cc(Cl)cc2S(=O)(=O)N1

pIC50 [1]: 5.62
SMILES: O=S1(=O)N=C(Nc2ccccc2)Nc2c(O)cc(Cl)cc21

pIC50 [1]: 7.59
pIC50 [5]: 6.22
solubility [6]: 233 µM (≈ 96.3 µg/mL)
Ratio IC50 [7]: < 100
pIC50 [9]: 5.49
SMILES: O=[N+]([O-])c1cc(O)c2c(c1)S(=O)(=O)N=C(Nc1ccccc1Br)N2

pIC50 [1]: 6.92
SMILES: O=S1(=O)N=C(Nc2ccc(F)cc2Br)Nc2c(O)cc(Cl)cc21

pIC50 (Histamine H3 receptor): < 5.49
pIC50 (P2Y purinoceptor 1): < 4.60
pIC50 (D(3) dopamine receptor): < 5.49
pIC50 (D(2) dopamine receptor): < 5.49
pIC50 [10]: < 5.00
IC50 [11]: 1 µM
pIC50 [1]: 7.27
pIC50 [12]: 4.60
pIC50 [13]: < 5.10
pIC50 [14]: < 5.49
pIC50 [5]: 6.31
solubility [6]: 2 µM (≈ 0.853 µg/mL)
pIC50 [15]: < 4.60
IC50 [16]: > 25 µM
pIC50 [17]: < 5.49
Ratio IC50 [7]: < 100
pIC50 [18]: 4.60
pIC50 (Adenosine receptor A2a): 4.60
pIC50 [19]: 5.10
pIC50 (Histamine H1 receptor): < 5.00
pIC50 [20]: < 4.60
pIC50 [9]: 5.12
pIC50 [21]: < 5.49
pIC50 [22]: < 4.60
SMILES: O=[N+]([O-])c1cc(O)c2c(c1)S(=O)(=O)N=C(Nc1ccccc1Oc1ccccc1)N2

pIC50 [1]: 7.27
pIC50 [5]: 6.49
solubility [6]: < 1 µM
Ratio IC50 [7]: < 100
pIC50 [9]: 4.70
SMILES: O=S1(=O)N=C(Nc2ccccc2Oc2ccccc2)Nc2c(O)cc(Cl)cc21

pIC50 [1]: 7.04
pIC50 [5]: 6.28
solubility [6]: 68 µM (≈ 24.4 µg/mL)
Ratio IC50 [7]: < 100
pIC50 [9]: 4.62
SMILES: O=S1(=O)N=C(Nc2ccccc2Cl)Nc2c(O)cc(Cl)cc21

pIC50 [1]: 7.19
pIC50 [5]: 6.40
solubility [6]: 31 µM (≈ 12.5 µg/mL)
pIC50 [9]: 4.89
SMILES: O=S1(=O)NC(Nc2ccccc2Br)=Nc2c(O)cc(Cl)cc21

pIC50 [1]: 6.44
SMILES: O=S1(=O)NC(Nc2ccccc2Br)=Nc2c(O)cc(F)cc21
